Experimental data as given in PMC2744899 (Journal of the American Chemical Society, 2009).
Several values for one entry are separate records, joined by “and”; a condition that tells them apart may be missing. Equal values may be shown once.

Legend:
[1] = Thermal bleaching by singlet oxygen from sodium molybdate and H2O2; format: physicochemical; conditions: for loss of absorbance (bleaching): free dye 1 μM
Method in brief: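 Singlet oxygen was generated thermally from 50 mM Na2MoO4 plus 9.8 mM H2O2 (final) at pH 9.0, with ionic strength matched to standard wash buffer. Reactions used 1 µM dye, free (in H2O or D2O, followed by absorbance) or with 1 µM K7. Spectra were taken before molybdate addition, then every 10 min for 40 min.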

[2] = tested on: scFv K7 displayed on the yeast cell-surface; test: Fluorescence titration of dye into yeast surface-displayed K7; conditions: read-out: Kd Yeast-Displayed K7, 10^7 yeast cells, 1:1 binding model
[3] = Photobleaching of DIR/K7 by Xe lamp irradiation and fluoromodule regeneration; format: physicochemical
[4] = Photobleaching by direct irradiation; format: physicochemical; conditions: compare Figures 3 and 10, per photons absorbed per dye molecule

| bleaching in the presence of K7 ([1]; [Dye] = [K7] = 1 μM, pH 9, 40 min) | loss of absorbance (bleaching) ([1]; no K7, 90% D2O, pH 9, 40 min) | loss of absorbance (bleaching) ([1]; no K7, H2O, pH 9, after 40 min reaction) | loss of DIR fluorescence after irradiation ([3]; 1:1 DIR/K7 at 250 nM, λ > 455 nm, 15 min, H2O) | fluorescence restored after addition of another equivalent of DIR ([3]; after 15 min irradiation, one equivalent (250 nM) fresh DIR added) | photobleaching efficiency relative to DIR and α-CN-DIR [4] | Structure (SMILES) | Kd [2] |
| --- | --- | --- | --- | --- | --- | --- | --- |
| 20% | 74% | 42% | 55 (±7) % and 55% | 89 % of the original value |  | CN1/C(=C/C=C/c2cc[n+](CCCS(=O)(=O)[O-])c3ccccc23)C(C)(C)c2ccccc21 [DIR, dimethylindole red] | 0.0139 ± 0.0032 µM |
|  |  |  |  |  | > 100 fold | CN1C(=Cc2cc[n+](C)c3ccccc23)Sc2ccccc21 [TO, thiazole orange] |  |
